PubChem BioAssay
Records with an inconclusive call do not appear. The source made the active and inactive calls.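 The calls were made as follows, unless noted: active = inhibition over a set limit, the all-compound mean plus 3 SD, in both replicate runs; inconclusive = over that limit in just one replicate run; inactive = at or under that limit in both runs.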

What was measured:
[1] = S. cerevisiae growth inhibition in permissive medium (OD615), pilot counter-assay for S. cerevisiae lifespan shortening project, permissive growth control (AID 705;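 active = growth inhibition above 25% in both replicates, a cutoff set 3 SD above the mean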); details: OD615, 24 h, at 10 µM, active compounds read high
Outline: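 Material: engineered DeaD yeast; compound dosing: one dose 10 µM, DMSO 0.25% final; measure: yeast growth inhibition indicated by reduced 24 h OD615; detection: OD615 turbidity read; incubation: cells pre-grown 4 h, then 24 h compound exposure, 30 °C humidified; medium: permissive synthetic complete medium with raffinose and galactose carbon sources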

[2] = S. cerevisiae growth inhibition in restrictive medium, OD615, pilot screen, restrictive growth control, yeast lifespan reduction project (AID 706;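 active = growth inhibition above a set limit, 3 SD over mean compound inhibition, in both replicates, cut at about 43% in these data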;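 also: modified DeaD lifespan yeast strain shifted to restrictive glucose medium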); details: OD615, 48 h, at 10 µM, active compounds read high
Outline: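 material = engineered S. cerevisiae DeaD strain | medium = glucose-based CSMM-D restrictive medium | times = 4 h pre-incubation, 48 h exposure at 30 °C | technique = OD615 absorbance reading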

[3] = doxorubicin toxicity protection in MRP-1 cells – H69AR cells, CellTiter-Glo, duplicate, MRP-1 activator project, pilot screen (AID 807;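 active = viability increase at or above a cutoff of the median across tested compounds plus 3 SD, cut at about 8.5% in these data, passing the limit was not always enough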;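 also: compound pretreatment 18-22 h then 72 h combined with doxorubicin; 0% = doxorubicin alone and 100% = vehicle without doxorubicin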); details: H69AR viability with doxorubicin, CellTiter-Glo luminescence; at 10 µM; active compounds read high
[4] = viability of HCT116 without oncogenic beta-catenin – human colon tumor cells, pilot screen (AID 823;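 active = cell viability at or below a set limit in both duplicate runs, the limit being the all-compound median minus 4 SD, cut at about 23% in these data, passing the limit was not always enough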;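 also: 0% = wells killed by 20 µM Hyamine and 100% = untreated DMSO cell wells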); details: HCT116 beta-catenin knockout viability, CellTiter-Glo, 60 h; at 10 µM; active compounds read low
[5] = viability of PTEN-null HCT116 cells – cell-based, HCT116 clonal line, CellTiter-Glo, pilot screen (AID 824;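 active = viability at or below 27.92% in each of two runs, the all-compound median minus 4 SD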;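 also: 0% = 20 µM Hyamine control and 100% = vehicle cell control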); details: HCT116 PTEN-deleted viability, 60 h, at 10 µM, active compounds read low
[6] = RAM pathway blockade in budding yeast – dse1pr::URA3 reporter, 5-FOA selection, pilot screen (AID 869);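 also: 0% = DMSO wells with no growth and 100% = 10 µM 1-NA-PP1 with full growth; RAM network block rescues cells from 5-FOA so hits raise OD615 growth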; details: S. cerevisiae dse1pr::URA3 5-FOA growth, OD615, 2 d; at 10 µM; active compounds read high; strain carries analog-sensitive mutant Cbk1 kinase
[7] = RAM signaling pathway blockade in yeast – S. cerevisiae, Pdr1DBD-CYC8 efflux-inhibited sensitized strain, primary screen (AID 1298;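 active = RAM network inhibition above 8.4% in each of two replicates, 3 SD over the compound average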;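 also: 0% = DMSO untreated cells without growth and 100% = 10 µM 1-NA-PP1 full growth; higher means more yeast growth rescued from 5-FOA killing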); details: S. cerevisiae cbk1-as DSE1-URA3 strain, 5-FOA growth OD615, 2 d; at 50 µM; active compounds read high

O=C(NCCn1ccc2ccccc21)C1CCCCC1
inactive: growth inhibition [1] -13.3% | growth inhibition [2] -15.1% | viability increase [3] -0.84% | viability [4] 87.7% | viability [5] 87.2% | inhibition [6] 2.12% | RAM network inhibition [7] 2.92%

CC(=O)N1CCN(CCN=CC2=C(O)CC(c3ccc(Cl)cc3)CC2=O)CC1 (configuration not stated)
inactive: growth inhibition [1] -8.45% | growth inhibition [2] -3.19% | viability increase [3] 1.98% | viability [4] 99.2% | viability [5] 101% | inhibition [6] 1.2% | RAM network inhibition [7] -0.17%

COc1ccc(-c2cc(C(F)(F)F)n3nc(C(=O)N4CCCC4)cc3n2)cc1
inactive: growth inhibition [1] -5.39% | growth inhibition [2] -2.34% | viability increase [3] -3.39% | viability [4] 93.9% | viability [5] 84.7% | inhibition [6] 1.71% | RAM network inhibition [7] 7.1%

COC(=O)c1ccc(NC(=O)Cn2nc(SC)n(N)c2=S)cc1
inactive: growth inhibition [1] -11.2% | growth inhibition [2] -14.1% | viability increase [3] -0.99% | viability [4] 98% | viability [5] 99.3% | inhibition [6] 1.85% | RAM network inhibition [7] 7.07%

COC(=O)C1=C(C)n2cnnc2NC1c1ccc(Cl)cc1 (configuration not stated)
inactive: growth inhibition [1] 0.905% | growth inhibition [2] -4.44% | viability increase [3] 0.28% | viability [4] 104% | viability [5] 97.2% | inhibition [6] 1.27% | RAM network inhibition [7] -0.92%

O=C(COc1ccccc1)N1CCN(S(=O)(=O)c2cccs2)CC1
inactive: growth inhibition [1] -4.47% | growth inhibition [2] -11% | viability increase [3] -0.82% | viability [4] 94% | viability [5] 85.3% | inhibition [6] 0.6% | RAM network inhibition [7] 7.83%

Cn1c(=O)[nH]c(=O)c2c1nc(NC1CCCCC1)n2CCO
inactive: growth inhibition [1] -16.7% | growth inhibition [2] -22.4% | viability increase [3] -2.15% | viability [4] 102% | viability [5] 97.9% | inhibition [6] 1.19% | RAM network inhibition [7] 3.67%

C=CCn1c(=NC(=O)C2CC2)sc2cc(NC(C)=O)ccc21
inactive: growth inhibition [1] -3% | growth inhibition [2] -3.58% | viability increase [3] -4.77% | viability [4] 95.7% | viability [5] 101% | inhibition [6] 0.675% | RAM network inhibition [7] 0.32%

COC(=O)CCSCC(=O)Nc1nnc(C)s1
inactive: growth inhibition [1] 3.46% | growth inhibition [2] -7.57% | viability increase [3] -0.31% | viability [4] 108% | viability [5] 93.1% | inhibition [6] 3.05% | RAM network inhibition [7] 0.66%

CCOc1ccccc1N(CC(=O)Nc1ccccc1C(=O)O)S(C)(=O)=O
inactive: growth inhibition [1] -15.5% | growth inhibition [2] -9.54% | viability increase [3] 0.9% | viability [4] 97.5% | viability [5] 85.1% | inhibition [6] 0.11% | RAM network inhibition [7] 5.86%

CCN(CC)C(=O)c1sc(NC(=O)c2ccoc2C)c(C(=O)OC)c1C
inactive: growth inhibition [1] -5.36% | growth inhibition [2] 5.77% | viability increase [3] -1.15% | viability [4] 83.4% | viability [5] 90.6% | inhibition [6] 1.33% | RAM network inhibition [7] 7.43%

COc1ccccc1-c1coc2cc(O)cc(O)c2c1=O
inactive: growth inhibition [1] 3.81% | growth inhibition [2] 9.45% | viability increase [3] 0.63% | viability [4] 93.4% | viability [5] 92.6% | inhibition [6] 0.26% | RAM network inhibition [7] 0.05%

CC(C)c1ccc(NC(=O)C(c2ccccc2)N2CCOCC2)cc1 (configuration not stated)
inactive: growth inhibition [1] -0.695% | growth inhibition [2] 0.125% | viability increase [3] 1.44% | viability [4] 91.3% | viability [5] 83.6% | inhibition [6] 0.515% | RAM network inhibition [7] 0.47%

Cc1ccc(C2CC(c3ccc(Cl)cc3)n3nc(N)nc3N2)cc1 (configuration not stated)
inactive: growth inhibition [1] 1.88% | growth inhibition [2] 7.93% | viability increase [3] -0.27% | viability [4] 93.9% | viability [5] 93.5% | inhibition [6] 1.9% | RAM network inhibition [7] 8.2%

CC(C)N(C(=O)CN(C#N)c1nc(N(C)C)nc(N(C)C)n1)c1ccccc1
inactive: growth inhibition [1] -16.1% | growth inhibition [2] -7.49% | viability increase [3] -2.51% | viability [4] 100% | viability [5] 106% | inhibition [6] 2.33% | RAM network inhibition [7] 4.46%

COc1ccc(OC)c2[nH]c(=O)c(CCNC(=O)C(C)(C)C)cc12
inactive: growth inhibition [1] -5.16% | growth inhibition [2] -4.56% | viability increase [3] 1.19% | viability [4] 105% | viability [5] 102% | inhibition [6] 0.23% | RAM network inhibition [7] 0.89%

O=C(c1csc2c1CCCC2)N1CCCCC1
inactive: growth inhibition [1] 12.4% | growth inhibition [2] 8.33% | viability increase [3] -1.17% | viability [4] 99.2% | viability [5] 102% | inhibition [6] -0.145% | RAM network inhibition [7] 1.12%

COc1ccccc1NC(=O)C1=C(C)NC(=O)NC1c1ccccc1F (configuration not stated)
inactive: growth inhibition [1] -7.88% | growth inhibition [2] -13.5% | viability increase [3] -0.75% | viability [4] 99.2% | viability [5] 107% | inhibition [6] 1.82% | RAM network inhibition [7] 2.41%

COc1ccc(OC)c(C(C)NC(=O)c2ccco2)c1 (configuration not stated)
inactive: growth inhibition [1] -6.2% | growth inhibition [2] 2.66% | viability increase [3] -5.99% | viability [4] 40.8% | viability [5] 35.4% | inhibition [6] 0.005% | RAM network inhibition [7] 0.72%

CCC(C)NC(=O)CS(=O)Cc1nc(-c2cccc(OC)c2)oc1C (configuration not stated)
inactive: growth inhibition [1] -12.5% | growth inhibition [2] -1.45% | viability increase [3] -1.45% | viability [4] 98% | viability [5] 94.5% | inhibition [6] 1.23% | RAM network inhibition [7] 4.44%

CCS(=O)(=O)Nc1cc(-c2nc3cccnc3s2)ccc1C
inactive: growth inhibition [1] -6.48% | growth inhibition [2] 12.5% | viability increase [3] -3.94% | viability [4] 100% | viability [5] 82.8% | inhibition [6] 1.89% | RAM network inhibition [7] 5.32%

COc1ccc(CC(=O)Nc2oc(-c3ccccc3)c(-c3ccccc3)c2C#N)cc1OC
inactive: growth inhibition [1] -6.81% | growth inhibition [2] -2.63% | viability increase [3] -0.77% | viability [4] 76.9% | viability [5] 68.2% | inhibition [6] 1.75% | RAM network inhibition [7] 8.44%

c1ccc(OCCSc2ncnc3nc[nH]c23)cc1
inactive: growth inhibition [1] 3.62% | growth inhibition [2] 15.4% | viability increase [3] -0.26% | viability [4] 93.3% | viability [5] 87.4% | inhibition [6] 1.73% | RAM network inhibition [7] 3.23%

COc1ccc(S(=O)(=O)Cc2ccc(C(=O)NC(C)C)o2)cc1
inactive: growth inhibition [1] -1.35% | growth inhibition [2] 0.215% | viability increase [3] 1.22% | viability [4] 108% | viability [5] 99.6% | inhibition [6] -0.2% | RAM network inhibition [7] 1.2%

COc1cccc(C2NC(C)(C(=O)O)C3C(=O)N(C(C)C)C(=O)C23)c1O (configuration not stated)
inactive: growth inhibition [1] 2.59% | growth inhibition [2] 1.56% | viability increase [3] -1.19% | viability [4] 91.5% | viability [5] 91.3% | inhibition [6] 1.82% | RAM network inhibition [7] 2.7%

Cc1cccc(-c2nc(CS(=O)CC(=O)NCC3CCCO3)c(C)o2)c1 (configuration not stated)
inactive: growth inhibition [1] 4.35% | growth inhibition [2] 17.3% | viability increase [3] -2.27% | viability [4] 105% | viability [5] 96.3% | inhibition [6] 0.725% | RAM network inhibition [7] 2.14%

CC1Cc2ccccc2N1C(=O)CSC1=NCCS1 (configuration not stated)
inactive: growth inhibition [1] 7.58% | viability increase [3] -6.91% | viability [4] 92.6% | viability [5] 95.2% | inhibition [6] 2.67% | RAM network inhibition [7] 6.64%
active: growth inhibition [2] 50.5%

CCOC(=O)C(CCOc1cccc(CC)c1)C(=O)OCC
inactive: growth inhibition [1] 4.28% | growth inhibition [2] -17.2% | viability increase [3] -2.61% | viability [4] 89.5% | viability [5] 87% | inhibition [6] -0.12% | RAM network inhibition [7] 2.13%

CN1C[N+]([O-])=C(c2ccccc2)C1(C)C
inactive: growth inhibition [1] -1.95% | growth inhibition [2] -8.32% | viability increase [3] -2.64% | viability [4] 98.7% | viability [5] 91.2% | inhibition [6] 0.69% | RAM network inhibition [7] 1.81%

CCC(=O)Nc1ccc(C(=O)c2ccccc2)cc1
inactive: growth inhibition [1] -6.81% | growth inhibition [2] -2.21% | viability increase [3] 2.97% | viability [4] 98.5% | viability [5] 97% | inhibition [6] 1.16% | RAM network inhibition [7] 2.9%

CCOC(=O)c1c(N)sc2c(O)c(Br)ccc12
inactive: growth inhibition [1] -26.9% | growth inhibition [2] -1.8% | viability increase [3] -0.49% | viability [4] 104% | viability [5] 107% | inhibition [6] 1.01% | RAM network inhibition [7] 5.24%

C=CCNc1ncnc2c1cnn2-c1cccc(C)c1
inactive: growth inhibition [1] 8.9% | growth inhibition [2] 1.8% | viability increase [3] -1.03% | viability [4] 101% | viability [5] 98.5% | inhibition [6] 3.21% | RAM network inhibition [7] 0.06%

CCC(CC)c1nnc(NC(=O)c2c(-c3ccccc3)noc2C)s1
inactive: growth inhibition [1] -10.7% | growth inhibition [2] 3.94% | viability increase [3] -1.44% | viability [4] 90.2% | viability [5] 93.9% | inhibition [6] 0.27% | RAM network inhibition [7] 2.57%

O=C(CCN1CCc2ccccc2C1)Nc1ccccc1
inactive: growth inhibition [1] -6.32% | growth inhibition [2] -8.03% | viability increase [3] -4.06% | viability [4] 89.8% | viability [5] 89.3% | inhibition [6] 2.04% | RAM network inhibition [7] 2.39%

COc1ccc(Br)cc1S(=O)(=O)N(CC(=O)N1CCOCC1)c1ccccc1
inactive: growth inhibition [1] -2.82% | growth inhibition [2] -7.74% | viability increase [3] -2.08% | viability [4] 98.1% | viability [5] 98.6% | inhibition [6] 2.6% | RAM network inhibition [7] 3.62%

COC(=O)CC1Oc2ccccc2N(Cc2ccccc2)C1=O (configuration not stated)
inactive: growth inhibition [1] -21.8% | growth inhibition [2] -15.5% | viability increase [3] -0.13% | viability [4] 92.2% | viability [5] 92.5% | inhibition [6] 1.56% | RAM network inhibition [7] 3.83%
